Bioassay records as filed in PubChem.
The list is not random: actives were taken first. Their share in the collection is about 2.5%.
TRPC6 activator – mouse TRPC6 channel activators, primary screen, cell-based, HEK293, membrane potential dye. HEK293-TRPC6 membrane potential dye fluorescence; active compounds read high. B-score at 10 µM. 0.13% of 310,000 active. AID 2550, 2010;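 active = B-score of the integrated fluorescence ratio above library mean plus 3 SD, and starting fluorescence ratio within library mean plus 5 SD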;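 note: higher score means more depolarization so channel activation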
TRPC4 PAM – positive allosteric modulators of TRPC4, primary screen, cell-based, mouse TRPC4beta, HEK293 mu-opioid, Fluo-4 calcium. 0.42% of 310,000 active. Short transient receptor potential channel 4 (Mus musculus), Q9QUQ5. AID 2227, 2009. DAMGO EC20, Fluo-4 Ca2+ flux; active compounds read high. B-score at 10 µM;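 active = B-score of calcium response area above 5 SD of library B-scores, with initial fluorescence ratio within 5 SD of library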
Target sequence (Q9QUQ5 whole entry, looked up): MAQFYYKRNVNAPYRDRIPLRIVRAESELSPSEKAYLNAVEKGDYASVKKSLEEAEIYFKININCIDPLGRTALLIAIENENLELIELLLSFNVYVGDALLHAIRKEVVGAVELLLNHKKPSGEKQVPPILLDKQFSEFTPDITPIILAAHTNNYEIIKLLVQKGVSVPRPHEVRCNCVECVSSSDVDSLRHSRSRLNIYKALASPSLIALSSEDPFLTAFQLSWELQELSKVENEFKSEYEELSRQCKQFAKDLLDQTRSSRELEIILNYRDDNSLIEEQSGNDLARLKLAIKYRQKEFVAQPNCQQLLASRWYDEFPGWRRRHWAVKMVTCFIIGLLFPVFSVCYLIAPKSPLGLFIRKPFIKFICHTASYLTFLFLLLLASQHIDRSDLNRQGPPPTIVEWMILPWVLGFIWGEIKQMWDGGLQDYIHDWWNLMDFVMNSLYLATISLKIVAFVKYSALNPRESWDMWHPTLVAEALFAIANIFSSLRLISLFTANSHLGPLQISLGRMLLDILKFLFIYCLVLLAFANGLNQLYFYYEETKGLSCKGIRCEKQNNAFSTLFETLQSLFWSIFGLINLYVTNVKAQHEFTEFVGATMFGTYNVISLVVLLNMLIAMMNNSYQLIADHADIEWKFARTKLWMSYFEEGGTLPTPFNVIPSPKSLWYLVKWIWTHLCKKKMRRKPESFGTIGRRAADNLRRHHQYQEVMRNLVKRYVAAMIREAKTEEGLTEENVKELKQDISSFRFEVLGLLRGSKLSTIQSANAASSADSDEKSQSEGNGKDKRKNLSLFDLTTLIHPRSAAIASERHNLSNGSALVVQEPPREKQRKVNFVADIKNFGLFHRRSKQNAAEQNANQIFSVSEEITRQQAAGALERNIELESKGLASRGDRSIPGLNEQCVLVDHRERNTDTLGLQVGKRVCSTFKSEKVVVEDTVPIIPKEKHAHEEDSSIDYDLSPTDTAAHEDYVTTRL
TRPC6 inhibitor – mouse TRPC6 channel inhibitors, primary screen, cell-based, HEK293, membrane potential dye | ACh-evoked depolarization; active compounds read low | B-score at 10 µM | 1.1% of 310,000 active;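 active = B-score under library mean minus 3 SD, initial fluorescence not abnormally high, positive integrated signal ratio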;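 note: B-score derived from integrated fluorescence ratio over the kinetic read; more negative B-score means stronger inhibition of depolarization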
Platelet DG rel – inhibitors of platelet dense granule secretion, primary screen, cell-based, MLPCN, human platelets; human platelet-rich plasma, SFLLRN dense granule ATP release, luminescence; inhibition, %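 (compounds screened at 7.5 µM in platelet-rich plasma)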; 0.22% of 300,000 active; AID 1663, 2009;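 active = mean replicate score, as percent of positive control, at or above 50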
TRPC4 inh – inhibitors of mouse TRPC4 channel, primary screen, Fluo4 calcium, HEK293 TRPC4beta/mu-opioid cells | Short transient receptor potential channel 4 (Mus musculus), Q9QUQ5 | DAMGO-evoked Fluo4 calcium flux; active compounds read low | B-score at 10 µM | 0.39% of 300,000 active;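 active = B-score over 3 SD under the library average, no early fluorescence shift, positive overall ratio signal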
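Material: HEK293 cells with stable TRPC4beta plus mu-opioid receptor expression; probe or stimulus: DAMGO in two steps, submaximal then maximal; technique: Fluo4 calcium fluorescence by kinetic imaging, 5 s 1 Hz baseline; measure: integrated fluorescence ratio relative to baseline, converted to per-well B score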
TRPC4 agonist – activators of mouse TRPC4 channel, primary screen, Fluo4 calcium, HEK293 TRPC4beta/mu-opioid cells | 0.49% of 310,000 active | B-score at 10 µM | AID 2237, 2010 | Fluo4 calcium fluorescence; active compounds read high | Short transient receptor potential channel 4 (Mus musculus), Q9QUQ5;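 active = B-score above 5 SD of library B-scores, and initial fluorescence ratio not above library mean plus 5 SD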;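 note: positive B-score marks a calcium rise read as TRPC4 activation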
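System – HEK293 cells stably co-expressing mouse TRPC4beta and mu-opioid receptor · Signal – Fluo4 calcium-sensitive dye fluorescence, kinetic, 1 Hz baseline · Benchmarks – buffer (low) and maximal DAMGO (high) · Read-out – B score of integrated fluorescence ratio per well · Incubation – dye loading 45 min room temperature, 110 s kinetic read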
TRPC4 spec 2 – second check of whether TRPC6 inhibitors also affect mouse TRPC4. shares compounds with TRPC6 inhibitor. HEK293 TRPC4/MOR, membrane potential dye fluorescence; channel activated by saturating DAMGO dose. inhibition, % at 10 µM. 42% of 920 active;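 active = compounds whose fluorescence signal differed from control wells by over 3 SD, either direction, in both duplicate plates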
TRPC4 spec – mouse TRPC4 modulation by TRPC6 hits, confirmation, selectivity assay for TRPC6 inhibitor project, cell-based, HEK293 TRPC4/mu-opioid, membrane potential dye | 61% of 920 active | shares compounds with TRPC6 inhibitor | activity change, negative = inhibition, % at 10 µM | membrane potential fluorescence | AID 2777, 2010;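 active = rise or fall in signal beyond 3 SD of buffer-only wells in both replicate plates, either sign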;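 note: integrated kinetic ratio of fluorescence range over baseline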
HEK293 MPD ctr 2-1 – nonspecific membrane potential effects, parental HEK293, confirmation, counter-screen for TRPC6 inhibitor project, cell-based, second counter screen; parental HEK293 membrane potential dye fluorescence; maximal acetylcholine challenge after compound addition; signal change vs control, % at 10 µM; AID 2779, 2010; shares compounds with TRPC6 inhibitor; 31% of 920 active;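 active = membrane potential signal moving either way by over 3 SD of the maximum-effect control, in both duplicate plates, meaning non-specific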
HEK293 MPD ctr-1 – membrane potential modulation in parental HEK293, confirmation, counter-screen for TRPC6 inhibitor project, cell-based; shares compounds with TRPC6 inhibitor; parental HEK293 membrane potential dye fluorescence; membrane potential signal change, % at 10 µM; 60% of 920 active; AID 2780, 2010;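 active = membrane potential signal shifting up or down by more than 3 SD of buffer-only wells, on both duplicate plates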
HEK293 MPD ctr-2 – parental HEK293 membrane potential modulation, confirmation, counter-screen for TRPC6 modulator project, cell-based; AID 488924, 2010; shares compounds with TRPC6 inhibitor; membrane potential dye fluorescence; 51% of 2,400 active; membrane potential signal change, % at 10 µM;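 active = membrane potential signal moves up or down beyond 5 SD from buffer-only wells, on both duplicate plates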
HEK293 MPD ctr 2-2 – second counter-screen for TRPC6 modulators: effect in parental HEK293 cells; 14% of 2,400 active; inhibition, % at 10 µM; shares compounds with TRPC6 inhibitor; membrane potential dye fluorescence; after compound, maximal acetylcholine stimulation;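 active = membrane potential signal drops by more than 5 SD from the mean control signal, in both duplicate plates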
TRPC4 ctr mod – TRPC4 modulation by TRPC6 hit compounds, confirmation, selectivity assay for TRPC6 modulator project, cell-based, HEK293 TRPC4/mu-opioid, membrane potential dye, mouse; membrane potential fluorescence; 69% of 2,400 active; percent change from control (negative = decrease, positive = increase), % at 10 µM; shares compounds with TRPC6 inhibitor;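 active = membrane potential signal moved up or down beyond 5 SD of buffer control wells, in both duplicate plates, actives on both sides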
TRPC4 ctr inh 2 – second selectivity test of TRPC6 modulators against mouse TRPC4; inhibition, % at 10 µM; HEK293 TRPC4/mu-opioid, membrane potential dye fluorescence; stimulated with maximal-effect DAMGO; 55% of 2,400 active; shares compounds with TRPC6 inhibitor;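 active = drop in membrane potential signal beyond 5 SD of the control wells in both duplicate plates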;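 note: TRPC4 counter screen for TRPC6 hits run under conditions tuned for TRPC6 not TRPC4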
TRPC6 block conf – mouse TRPC6 channel inhibitors, confirmation, HEK293 cells, membrane potential dye, duplicate; shares compounds with TRPC6 inhibitor; ACh-evoked depolarization; inhibition, % at 10 µM; 43% of 3,300 active; AID 488960, 2010;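 active = fluorescence ratio falls more than 5 SD below the full-stimulation control mean, in both duplicate runs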;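 note: integrated fluorescence ratio of peak minus minimum over baseline after agonist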
TRPC6 act confirm – mouse TRPC6 channel activators, confirmation, HEK293 cells, membrane potential dye, duplicate. shares compounds with TRPC6 inhibitor. HEK293-TRPC6 membrane potential dye fluorescence, FDSS. activation, % at 10 µM. 11% of 2,800 active;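 active = ratio signal rise beyond 5 SD above unstimulated control wells' mean, seen in both duplicate runs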
Hits are given with their value.

For COc1ccc(-c2cc(-c3ccccc3)nc(NN)n2)cc1OC the results were TRPC6 activator inactive, TRPC4 PAM inactive, TRPC6 inhibitor inactive, Platelet DG rel inactive, TRPC4 inh inactive and TRPC4 agonist inactive.
COc1ccc(-c2csc(NC(=O)c3ccccc3NS(=O)(=O)c3ccc(F)c(F)c3)n2)cc1 was read as TRPC6 activator inactive, TRPC4 PAM inactive, TRPC6 inhibitor -5.3, Platelet DG rel inactive, TRPC4 inh inactive, TRPC4 agonist inactive, HEK293 MPD ctr-2 inactive, HEK293 MPD ctr 2-2 inactive, TRPC4 ctr mod -15%, TRPC4 ctr inh 2 56%, TRPC6 block conf 64% and TRPC6 act confirm inactive.
For Cc1ccc2sc(N3CCN(C(=O)C4=COCCO4)CC3)nc2c1C the results were TRPC6 activator inactive, TRPC4 PAM inactive, TRPC6 inhibitor -5.4, Platelet DG rel inactive, TRPC4 inh inactive, TRPC4 agonist inactive, HEK293 MPD ctr-2 inactive, HEK293 MPD ctr 2-2 inactive, TRPC4 ctr mod 17%, TRPC4 ctr inh 2 inactive and TRPC6 block conf 68%.
Screening COc1ccc(C(=O)CCS(=O)(=O)c2ccc(C)cc2)cc1OC returned TRPC6 activator inactive, TRPC4 PAM inactive, TRPC6 inhibitor inactive, Platelet DG rel inactive, TRPC4 inh inactive and TRPC4 agonist inactive.
Screening CN(C)CCNc1ncnc2c1cnn2-c1ccc(Cl)cc1 returned TRPC6 activator inactive, TRPC4 PAM inactive, TRPC6 inhibitor -5.2, Platelet DG rel inactive, TRPC4 inh inactive, TRPC4 agonist inactive, HEK293 MPD ctr-2 inactive, HEK293 MPD ctr 2-2 inactive, TRPC4 ctr mod inactive, TRPC4 ctr inh 2 31%, TRPC6 block conf 46% and TRPC6 act confirm inactive.
Screening Cc1ccc(-n2ncc3c(=O)n(CC(=O)N(C(C)C)C(C)C)cnc32)cc1 returned TRPC6 activator inactive, TRPC4 PAM inactive, TRPC6 inhibitor inactive, Platelet DG rel inactive, TRPC4 inh inactive and TRPC4 agonist inactive.
Screening Cc1ccc(N=Cc2c(O)n(C)c(=O)n(C)c2=O)nc1 returned TRPC6 activator inactive, TRPC4 PAM inactive, TRPC6 inhibitor -5.6, Platelet DG rel inactive, TRPC4 inh inactive, TRPC4 agonist inactive, HEK293 MPD ctr-2 inactive, HEK293 MPD ctr 2-2 inactive, TRPC4 ctr mod -15%, TRPC4 ctr inh 2 inactive, TRPC6 block conf inactive and TRPC6 act confirm inactive.
Cc1cc(NC(=O)c2ccc3c(c2)C(=O)N(C)C3=O)no1 was read as TRPC6 activator inactive, TRPC4 PAM inactive, TRPC6 inhibitor -6.1, Platelet DG rel inactive, TRPC4 inh inactive, TRPC4 agonist inactive, HEK293 MPD ctr-2 -99%, HEK293 MPD ctr 2-2 inactive, TRPC4 ctr mod -19%, TRPC4 ctr inh 2 inactive, TRPC6 block conf inactive and TRPC6 act confirm inactive.
O=C(C1CCCN(Cc2ccc(F)cc2)C1)N1CCCCC1 (stereo unspecified) was read as TRPC6 activator inactive, TRPC4 PAM inactive, TRPC6 inhibitor inactive, Platelet DG rel inactive, TRPC4 inh inactive and TRPC4 agonist inactive.
Cc1cccc(N2C(=NC(=O)c3ccccc3)SC3CS(=O)(=O)CC32)c1 (stereo unspecified) was read as TRPC6 activator inactive, TRPC4 PAM inactive, TRPC6 inhibitor inactive, Platelet DG rel inactive, TRPC4 inh inactive and TRPC4 agonist inactive.
Screening Cn1c(-c2ccccc2)cnc1NCc1cc2c(cc1[N+](=O)[O-])OCO2 returned TRPC6 activator inactive, TRPC4 PAM inactive, TRPC6 inhibitor -5.6, Platelet DG rel inactive, TRPC4 inh inactive, TRPC4 agonist inactive, HEK293 MPD ctr-2 inactive, HEK293 MPD ctr 2-2 inactive, TRPC4 ctr mod -24%, TRPC4 ctr inh 2 68%, TRPC6 block conf inactive and TRPC6 act confirm inactive.
O=C(NN1CCOCC1)c1cccc(Br)c1 was read as TRPC6 activator inactive, TRPC4 PAM inactive, TRPC6 inhibitor inactive, Platelet DG rel inactive, TRPC4 inh inactive and TRPC4 agonist inactive.
O=C(COC(=O)c1ccc(F)c(S(=O)(=O)N2CCCCC2)c1)NCc1ccc(F)cc1 was read as TRPC6 activator inactive, TRPC4 PAM inactive, TRPC6 inhibitor inactive, Platelet DG rel inactive, TRPC4 inh inactive and TRPC4 agonist inactive.
